Test results: ChEMBL document CHEMBL1156604 (Bioorg Med Chem Lett, 2008)

Assays:
[1] = molecular target: Kappa-type opioid receptor (Homo sapiens, UniProt P41145); assay: Displacement of [3H]U69593 from human kappa opioid receptor expressed in CHO cell membrane; assay type: cell membranes
Procedure, shortened: (§1)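 Compounds were tested as hydrochloride salts in competition binding against the tritiated radioligand on CHO cell membranes. Ki values are given ± SEM.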

Mu-type opioid receptor = Mu-type opioid receptor (Homo sapiens, UniProt P35372); assay: Displacement of [3H]DAMGO from human mu opioid receptor expressed in CHO cell membrane; assay type: cell membranes
Mu-type opioid receptor, sequence (P35372 whole entry): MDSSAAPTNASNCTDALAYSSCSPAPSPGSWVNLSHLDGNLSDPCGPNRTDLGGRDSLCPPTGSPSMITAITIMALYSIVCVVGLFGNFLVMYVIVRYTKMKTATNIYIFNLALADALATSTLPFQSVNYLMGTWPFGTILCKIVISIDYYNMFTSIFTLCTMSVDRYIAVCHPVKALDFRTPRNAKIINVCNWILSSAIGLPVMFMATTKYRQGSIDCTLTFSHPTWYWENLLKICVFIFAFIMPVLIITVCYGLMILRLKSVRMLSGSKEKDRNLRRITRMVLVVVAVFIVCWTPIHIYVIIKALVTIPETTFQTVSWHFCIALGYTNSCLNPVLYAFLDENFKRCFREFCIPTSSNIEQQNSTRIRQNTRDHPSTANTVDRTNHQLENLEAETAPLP

[2] = molecular target: Delta-type opioid receptor (Homo sapiens, UniProt P41143); assay: Displacement of [3H]Naltindole from human delta opioid receptor expressed in CHO cell membrane; assay type: cell membranes; procedure, shortened: as §1
Delta-type opioid receptor, sequence (P41143 whole entry): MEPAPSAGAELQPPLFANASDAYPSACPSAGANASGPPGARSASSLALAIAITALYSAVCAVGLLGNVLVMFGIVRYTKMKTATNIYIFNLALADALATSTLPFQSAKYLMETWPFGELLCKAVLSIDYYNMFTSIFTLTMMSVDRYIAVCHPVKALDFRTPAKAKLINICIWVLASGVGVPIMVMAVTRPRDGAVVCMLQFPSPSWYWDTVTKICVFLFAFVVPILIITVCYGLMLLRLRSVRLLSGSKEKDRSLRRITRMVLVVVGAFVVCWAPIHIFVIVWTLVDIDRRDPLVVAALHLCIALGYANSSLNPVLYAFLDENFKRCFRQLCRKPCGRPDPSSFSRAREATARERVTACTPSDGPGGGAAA

Homo sapiens [3] = species: Homo sapiens; assay: Selectivity ratio of Ki for human kappa opioid receptor to Ki for human delta opioid receptor
Homo sapiens [4] = species: Homo sapiens; assay: Selectivity ratio of Ki for human mu opioid receptor to Ki for human delta opioid receptor
Homo sapiens [5] = species: Homo sapiens; assay: Selectivity ratio of Ki for human mu opioid receptor to Ki for human kappa opioid receptor

Kappa-type opioid receptor, sequence (P41145 whole entry): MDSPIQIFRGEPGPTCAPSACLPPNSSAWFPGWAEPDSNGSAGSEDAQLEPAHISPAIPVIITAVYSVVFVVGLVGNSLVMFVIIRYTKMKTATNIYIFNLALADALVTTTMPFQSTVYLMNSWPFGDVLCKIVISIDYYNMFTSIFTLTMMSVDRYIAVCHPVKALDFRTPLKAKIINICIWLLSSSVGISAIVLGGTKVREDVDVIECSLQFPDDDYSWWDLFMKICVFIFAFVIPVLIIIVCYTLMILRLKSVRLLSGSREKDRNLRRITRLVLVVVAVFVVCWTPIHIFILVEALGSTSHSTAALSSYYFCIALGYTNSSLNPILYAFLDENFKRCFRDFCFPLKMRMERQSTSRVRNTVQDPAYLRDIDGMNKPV

SMILES | Ki [1] | Ki (Mu-type opioid receptor) | Ki [2] | Ratio Ki (Homo sapiens [3]) | Ratio Ki (Homo sapiens [4]) | Ratio Ki (Homo sapiens [5])
Oc1ccc2c(c1)[C@@]13CCCC[C@@]1(O)[C@@H](C2)N(CC1CCC1)CC3 [BUTORPHANOL] | 0.12 nM |  |  |  |  | 
OCCCOc1ccc2c(c1)[C@@]13CCCC[C@@]1(O)[C@@H](C2)N(CC1CCC1)CC3 | 8.6 nM | 18 nM | 490 nM | 2.1 | 57 | 1
O=C(Cc1ccc(-c2ccccc2)cc1)Oc1ccc2c(c1)[C@@]13CCCC[C@@]1(O)[C@@H](C2)N(CC1CCC1)CC3 | 0.87 nM | 2.7 nM | 190 nM | 3.1 | 218 | 1
O[C@@]12CCCC[C@@]13CCN(CC1CCC1)[C@@H]2Cc1ccc(OCc2ccccc2)cc13 | 28 nM | 21 nM | 670 nM | 1 | 32 | 1.3
O=[N+]([O-])c1ccc(Oc2ccc3c(c2)[C@@]24CCCC[C@@]2(O)[C@@H](C3)N(CC2CCC2)CC4)cc1 | 28 nM | 16 nM | 1500 nM | 1 | 94 | 1.8
O=C(Cc1ccccc1)Oc1ccc2c(c1)[C@@]13CCCC[C@@]1(O)[C@@H](C2)N(CC1CCC1)CC3 | 0.48 nM | 0.32 nM | 63 nM | 1 | 197 | 1.5
NC(=O)COc1ccc2c(c1)[C@@]13CCCC[C@@]1(O)[C@@H](C2)N(CC1CCC1)CC3 | 67 nM | 55 nM | 760 nM | 1 | 11 | 1.2
O[C@@]12CCCC[C@@]13CCN(CC1CCC1)[C@@H]2Cc1ccc(OCCc2ccccc2)cc13 | 9 nM | 10 nM | 500 nM | 1 | 56 | 1
Nc1ccc(Oc2ccc3c(c2)[C@@]24CCCC[C@@]2(O)[C@@H](C3)N(CC2CCC2)CC4)cc1 | 5.2 nM | 3.9 nM | 930 nM | 1 | 240 | 1.3
Cc1ccc(C(C)C(=O)Oc2ccc3c(c2)[C@@]24CCCC[C@@]2(O)[C@@H](C3)N(CC2CCC2)CC4)cc1 (some centres undefined) | 1.3 nM | 2.3 nM | 96 nM | 1.9 | 74 | 1
C[C@H]1[C@H]2Cc3ccc(C(=O)N(C)CCc4ccc(-c5ccccc5)cc4)cc3[C@@]1(C)CCN2CC1CC1 | 11 nM | 6.7 nM | 12 nM | 1 | 1.8 | 1.6
O=C(Oc1ccc2c(c1)[C@@]13CCCC[C@@]1(O)[C@@H](C2)N(CC1CCC1)CC3)c1ccc(-c2ccccc2)cc1 | 18 nM | 15 nM | 690 nM | 1 | 46 | 1
COc1ccc(CC(=O)Oc2ccc3c(c2)[C@@]24CCCC[C@@]2(O)[C@@H](C3)N(CC2CCC2)CC4)cc1 | 0.21 nM | 0.22 nM | 23 nM | 1 | 110 | 1
O=C(COc1ccccc1)Oc1ccc2c(c1)[C@@]13CCCC[C@@]1(O)[C@@H](C2)N(CC1CCC1)CC3 | 0.048 nM | 0.061 nM | 22 nM | 1.3 | 458 | 1
